Env fusion inh: inhibitors of HIV-1 Env-driven cell-cell fusion, primary screen, HeLa-JRFL effector, CEM21 target cells, luciferase | AID 651610, 2012 | inhibition, % at 12.3 µM | 360,000 tested, 1.1% active;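 active = mean replicate inhibition score of at least 50 and every replicate individually at or above 50; inconclusive = only one of the two criteria met; inactive = mean below 50 and not all replicates reaching 50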
PAX8 inh HTS: inhibitors of PAX8-driven TPO luciferase reporter, primary screen, RMG-I cells, single concentration | SteadyGlo, 24 h | inhibition, % at 12.6 µM | 360,000 tested, 1.2% active;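 active = mean replicate inhibition at least 60% with every replicate also reaching 60%; inconclusive = only one of the two criteria is met; inactive = mean below 60% and not all replicates reaching 60%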;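 note: luciferase light reporting Pax8 driven TPO promoter activity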
N-glyco inh: increase of ERlucT glycosylation luciferase signal, primary screen, N-linked glycosylation inhibitor project, D54 ERlucT cells, luminescence, set 2; D54 ERlucT glycosylation luciferase reporter, 24 h; percent of 100 nM tunicamycin response; reporter increase, % at 12.5 µM; 360,000 tested, 0.23% active;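 active = mean luciferase reporter signal, scaled so untreated is 0 and the glycosylation-blocking control 100, at or above a set limit in every replicate; inconclusive = mean reaches the limit but not every replicate does; inactive = mean below the limit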;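 note: luciferase carries N-glycosylation sites so blocking glycosylation raises the light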
EWS-Fli inh: EWS/Fli-driven NR0B1 reporter inhibitors, primary screen, A673 cells, NR0B1 luciferase, luminescence, MLPCN library | viability-normalised | inhibition, % at 12.6 µM | 350,000 tested, 0.67% active | AID 651661, 2012;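 active = mean inhibition of at least 50% after viability correction, with every replicate also passing that limit; inconclusive = mean reaches 50% but only one of two replicates passes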;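 note: firefly luciferase signal divided by Alamar Blue viability fluorescence both relative to DMSO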
AF4-AF9 inh: inhibitors of AF4 peptide binding to AF9, primary screen, biochemical, AlphaScreen, biotin-AF4 peptide, FLAG-AF9, single point; Protein AF-9 (Homo sapiens), P42568; inhibition, % at 10 µM; 350,000 tested, 0.47% active; AID 651704, 2012;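 active = every replicate reaching a set inhibition limit, whatever the replicate mean, cut at about 25% in these data; inconclusive = mean inhibition reaches that limit but some replicates miss it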
Target sequence (P42568 whole entry, looked up): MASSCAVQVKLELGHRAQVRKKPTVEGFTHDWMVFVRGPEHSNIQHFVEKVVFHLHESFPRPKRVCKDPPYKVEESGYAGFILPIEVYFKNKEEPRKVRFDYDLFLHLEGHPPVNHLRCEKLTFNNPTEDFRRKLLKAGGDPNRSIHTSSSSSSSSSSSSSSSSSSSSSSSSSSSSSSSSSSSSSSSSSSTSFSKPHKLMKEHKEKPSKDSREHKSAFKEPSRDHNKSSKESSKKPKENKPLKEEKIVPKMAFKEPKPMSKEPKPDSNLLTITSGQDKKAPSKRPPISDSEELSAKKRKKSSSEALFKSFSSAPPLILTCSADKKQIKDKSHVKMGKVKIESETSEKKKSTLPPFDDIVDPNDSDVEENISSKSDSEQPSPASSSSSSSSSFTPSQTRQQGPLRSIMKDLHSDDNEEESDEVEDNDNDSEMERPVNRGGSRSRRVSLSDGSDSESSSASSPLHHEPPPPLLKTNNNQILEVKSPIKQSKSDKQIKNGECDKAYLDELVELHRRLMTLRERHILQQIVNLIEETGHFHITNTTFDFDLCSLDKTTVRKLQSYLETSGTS
FN deposition inh: inhibitors of fibronectin matrix deposition, primary screen, AH1F cells, Alexa488-fibronectin fluorescence, plate reader. AH1F fibroblasts, overnight. inhibition, % at 12.6 µM. 350,000 tested, 0.086% active. AID 743247, 2014;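 active = mean inhibition across replicates of 30% or more, regardless of how many single replicates reach that level; inconclusive = mean under 30% yet at least half of replicates reach 30%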
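Material: AH1F fibroblast monolayer depositing Alexa488-labelled fibronectin into matrix | Input: 10000 AH1F cells/well | Medium: DMEM plus 2% serum, read in PBS | Reagent: Alexa488-fibronectin, 24 nM final in well | Compound dosing: One dose per compound, pinned | Schedule: 1 h adhesion, overnight exposure | Measured by: Fluorescence at 485 nm excitation, 525 nm emission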
Large screens that a line does not name were inactive; [ ] = remark or other dose. Hits are enriched below; roughly 2.5% of the tested compounds scored in any of these assays.

CO[C@@H]1CN(C)C(=O)c2ccc(NC(=O)C3CC3)cc2OC[C@@H](C)N(Cc2cc(F)ccc2F)C[C@@H]1C	none (no result: Env fusion inh, PAX8 inh HTS, N-glyco inh)
Cc1ccc(OCCNC(=O)C(=O)NCc2ccco2)cc1	N-glyco inh 26
CCn1c(C)cc(/C=C2/SC(=S)NC2=O)c1C	EWS-Fli inh 79 (no result: FN deposition inh)
COc1ccc(S(=O)(=O)Nc2ccc3c(c2)C(=O)N([C@@H](C)CO)C[C@@H](C)[C@H](CN(C)Cc2ccc(C(F)(F)F)cc2)OCCCC[C@H](C)O3)cc1	Env fusion inh inconclusive, PAX8 inh HTS 96 (no result: N-glyco inh)
COCCn1nnnc1CN(CCc1ccccc1)Cc1cc2cc(OC)ccc2[nH]c1=O	Env fusion inh 77 (no result: PAX8 inh HTS, EWS-Fli inh, AF4-AF9 inh)
COc1ccc(CN(C)C[C@H]2OCCCC[C@@H](C)Oc3ccc(NS(=O)(=O)c4ccc(C)cc4)cc3C(=O)N([C@H](C)CO)C[C@H]2C)cc1	EWS-Fli inh 59.3 (no result: N-glyco inh, FN deposition inh)
CCC(C)NC(=S)Nc1ccc2nc(N3CCN(CC)CC3)cc(C)c2c1 (stereo not drawn)	none
CCn1c(SCC(=O)NC(=O)NC(C)(C)C)nc2ccccc21	none (no result: FN deposition inh)
CCN(CC)c1ccc(C(NC(=O)C(C)C)c2ccc3cccnc3c2O)cc1 (stereo not drawn)	PAX8 inh HTS 93, AF4-AF9 inh 29
Cc1ccc(-c2ccc3c(c2)O[C@H](CN(C)C(=O)C2CC2)[C@@H](C)CN([C@H](C)CO)S3(=O)=O)cc1	none (no result: PAX8 inh HTS, N-glyco inh)
C[C@@H]1CN([C@H](C)CO)C(=O)Cc2cc(NC(=O)C3CC3)ccc2O[C@H]1CN(C)S(C)(=O)=O	none (no result: N-glyco inh, FN deposition inh)
CCC(=O)N1CC(=O)N2[C@H](CO)[C@H](c3ccc(C#Cc4cccc(OC)c4)cc3)[C@H]2C1	none (no result: Env fusion inh, N-glyco inh, FN deposition inh)
COc1cc(CN2CCCC(C(=O)c3ccc4c5c(cccc35)CC4)C2)cc(OC)c1O (stereo not drawn)	Env fusion inh 56
Cn1c(/C=N/Nc2nc3ccccc3[nH]2)nc2ccccc21	none
Oc1cccc(C=NNc2ccccn2)c1	none
Cc1ccc2[nH]c(-c3ccccc3)cc(=O)c2c1	EWS-Fli inh 58 (no result: AF4-AF9 inh)
COc1cccc(S(=O)(=O)N[C@@H]2CC[C@H](CCN)O[C@H]2CO)c1	Env fusion inh 65.6[16.7 µM] (no result: N-glyco inh)
C[C@H]1CN([C@@H](C)CO)C(=O)c2cc(NS(=O)(=O)c3cn(C)cn3)ccc2O[C@@H]1CN(C)S(=O)(=O)c1ccc(Cl)cc1	none (no result: N-glyco inh, FN deposition inh)
Cc1ccc(S(=O)(=O)N(C)C[C@@H]2Oc3ccc(NC(=O)Cc4cn(C)c5ccccc45)cc3CC(=O)N([C@H](C)CO)C[C@@H]2C)cc1	Env fusion inh 74[16.7 µM] (no result: N-glyco inh, FN deposition inh)
O=C(NCC[C@@H]1CC[C@H](NS(=O)(=O)c2ccc(F)cc2)[C@H](CO)O1)Nc1ccc(Cl)cc1	none (no result: N-glyco inh)
Cc1ccc(S(=O)(=O)N2C[C@H](O)COC[C@H]3O[C@H](CC(=O)NCc4ccc(Cl)c(Cl)c4)CC[C@@H]32)cc1	none (no result: Env fusion inh, N-glyco inh)
C[n+]1ccc(/C=C/c2c[nH]c3ccc(F)cc23)cc1	Env fusion inh 59, PAX8 inh HTS 70
C[C@H](CO)N1C[C@H](C)[C@H](CN(C)Cc2cccc(C(=O)O)c2)Oc2ncc(C#C[C@@H](C)O)cc2C1=O	none (no result: PAX8 inh HTS, N-glyco inh, FN deposition inh)
COc1ccc2[nH]c(=O)c(CN(Cc3nnnn3Cc3ccc(F)cc3)CC3CCCO3)cc2c1 (stereo not drawn)	none (no result: Env fusion inh, PAX8 inh HTS, EWS-Fli inh, AF4-AF9 inh, FN deposition inh)
Cc1cnc(NC(=O)c2sc3ccccc3c2Cl)s1	EWS-Fli inh 72.4
Cc1cc(=O)[nH]c(NN=Cc2cc(Br)ccc2O)n1	none
O=C(Nc1ccccc1C(=O)NCc1ccco1)Nc1cccc2ccccc12	PAX8 inh HTS 61

Bioassay records as filed in PubChem.
